Test results reported in ChEMBL document CHEMBL4145595, “Discovery of MK-8282 as a Potent G-Protein-Coupled Receptor 119 Agonist for the Treatment of Type 2 Diabetes” (ACS Med Chem Lett, 2018).
pEC50: −log10 of the molar value. Values after ≈ are worked out from the molar mass of the structure shown. Active and inactive are the calls of the source. The calls are words filed in the database; no cut-off is given here.

Assays:
[1] = target: T1, Glucose-dependent insulinotropic receptor (Homo sapiens) (UniProt Q8TDV5); assay: (§1) Agonist activity at human GPR119 expressed in HEK293 cells assessed as increase in cAMP level after 30 mins by LANCE assay; type: functional, cell-based
T1 sequence (whole entry): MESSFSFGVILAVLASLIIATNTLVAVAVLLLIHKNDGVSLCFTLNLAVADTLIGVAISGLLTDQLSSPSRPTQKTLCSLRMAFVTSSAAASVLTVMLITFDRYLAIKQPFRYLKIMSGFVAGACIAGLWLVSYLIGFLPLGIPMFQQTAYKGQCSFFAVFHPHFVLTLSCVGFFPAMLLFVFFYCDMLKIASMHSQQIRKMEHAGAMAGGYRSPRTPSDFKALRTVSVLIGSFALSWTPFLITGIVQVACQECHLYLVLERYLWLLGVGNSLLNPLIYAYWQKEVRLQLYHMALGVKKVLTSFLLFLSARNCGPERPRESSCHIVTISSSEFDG

[2] = target: T2, Glucose-dependent insulinotropic receptor (Homo sapiens, UniProt Q8TDV5); assay: as §1; type: functional, cell-based
T2 sequence (Q8TDV5 whole entry): T1 sequence (whole entry)

[3] = target: T3, Glucose-dependent insulinotropic receptor (Mus musculus) (UniProt Q7TQP3); assay: (§2) Agonist activity at mouse GPR119 assessed as increase in cAMP level; type: functional
T3 sequence (whole entry): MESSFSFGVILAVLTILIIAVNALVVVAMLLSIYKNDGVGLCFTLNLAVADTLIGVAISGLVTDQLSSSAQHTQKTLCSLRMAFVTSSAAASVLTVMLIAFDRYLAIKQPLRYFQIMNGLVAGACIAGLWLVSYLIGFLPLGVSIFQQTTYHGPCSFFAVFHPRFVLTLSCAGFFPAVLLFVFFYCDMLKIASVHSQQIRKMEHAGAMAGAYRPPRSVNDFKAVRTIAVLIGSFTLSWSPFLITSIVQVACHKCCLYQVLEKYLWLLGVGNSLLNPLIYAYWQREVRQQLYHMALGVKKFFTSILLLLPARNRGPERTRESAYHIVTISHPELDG

[4] = target: T4, Glucose-dependent insulinotropic receptor (Mus musculus, UniProt Q7TQP3); assay: as §2; type: functional
T4 sequence (Q7TQP3 whole entry): T3 sequence (whole entry)

Mus musculus = assay: Glucose lowering effect in C57Bl/6NCrl mouse assessed as reduction in glucose level at 3 mg/kg, po administered via gavage pretreated for 30 mins followed by glucose-challenge measured after 20 mins by OGTT relative to control; type: functional; parameters: scale not given: the % may be the effect or the level left
Procedure, shortened: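 Overnight-fasted mice got compound or vehicle orally at 3 to 10 mg/kg. Glucose (3 g/kg po) was given 30 min post-dose. Blood glucose was read by hand-held glucometer before dosing, before glucose and 20 min after glucose. Glucose lowering (%) = [(1 − 20 min glucose of treated / 20 min glucose of vehicle) × 100].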

[5] = Protein binding in human plasma at 10 uM; type: ADME, cell-free; details: read-out: PPB (converted)
[6] = Protein binding in mouse plasma at 10 uM; type: ADME, cell-free; details: read-out: PPB (converted)
[7] = Solubility of the compound at pH 7.4; type: physicochemical; details: buffer

Row | %max [1] [%] | pEC50 [2] | %max [3] [%] | pEC50 [4] | fraction unbound at 10 µM [5] | fraction unbound at 10 µM [6] | solubility [7] [µM] | Compound | Activity (Mus musculus)
1 | 62 | 7.31 | 70 | 6.51 |  |  |  | COCC1(OC(=O)N2CC3COCC(C2)C3Oc2ncnc(Nc3ccc(C#N)cc3F)c2F)CC1 (centres undefined) | 
2 | 59 | 8.00 | 88 | 7.22 |  |  |  | CC1(OC(=O)N2CC3COCC(C2)C3Oc2ncnc(Nc3ccc(C#N)cc3Cl)c2F)CCC1 (centres undefined) | 
3 | 63 | 7.77 | 84 | 7.24 |  |  |  | CC1(OC(=O)N2CC3COCC(C2)C3Oc2ncnc(Nc3cccnc3Cl)c2F)CC1 (centres undefined) | 26%
4 | 114 | 7.59 | 136 | 7.12 |  |  |  | CC1(OC(=O)N2CC3COCC(C2)C3Oc2ncnc(Oc3ccccc3F)c2F)CC1 (centres undefined) | 20%
5 | 73 | 7.72 | 83 | 6.56 |  |  |  | CC1(OC(=O)N2CC3COCC(C2)C3Oc2ncnc(Nc3ccc(-n4cncn4)cc3F)c2F)CC1 (centres undefined) | 27%
6 | 56 | 6.67 | 100 | 6.61 |  |  |  | N#Cc1ccc(Oc2ncnc(OC3C4COCC3CN(c3ncc(F)cn3)C4)c2C2CC2)c(Cl)c1 (centres undefined) | 
7 | 51 | 8.00 | 60 | 7.22 |  |  |  | N#Cc1ccc(Nc2ncnc(OC3C4COCC3CN(C(=O)OC3CCC3)C4)c2F)c(Cl)c1 (centres undefined) | 
8 | 87 | 8.10 | 29 | 7.34 |  |  |  | CC(C)OC(=O)N1[C@H]2CC[C@H]1CC(Oc1ncnc(Nc3ccc(C#N)cc3Cl)c1F)C2 (some centres undefined) | inactive
9 | 94 | 7.82 | 73 | 7.36 |  |  |  | CC1(OC(=O)N2CC3COCC(C2)C3Oc2ncnc(Nc3ccc(F)cc3F)c2F)CC1 (centres undefined) | 27%
10 | 77 | 8.29 | 18 | 7.38 |  |  |  | CC1(OC(=O)N2[C@H]3CC[C@H]2CC(Oc2ncnc(Nc4ccc(C#N)cc4Cl)c2F)C3)CCC1 (some centres undefined) | inactive
11 | 78 | 7.89 | 108 | 6.95 |  |  |  | CC1(OC(=O)N2C[C@H]3COC[C@@H](C2)[C@@H]3Oc2ncnc(Nc3c(F)cccc3F)c2F)CC1 | 31%
12 | 78 | 8.22 | 76 | 7.60 |  |  |  | CC1(OC(=O)N2C[C@H]3COC[C@@H](C2)[C@@H]3Oc2ncnc(Nc3ccccc3F)c2F)CC1 | 21%
13 | 79 | 8.46 | 42 | 7.17 |  |  |  | CC1(OC(=O)N2[C@H]3CC[C@H]2CC(Oc2ncnc(Nc4ccc(C#N)cc4Cl)c2F)C3)CC1 (some centres undefined) | 17%
14 |  |  |  |  | 0.001 | 0.007 | 0.17 (≈ 0.0806 µg/mL) | Cc1c(Nc2ccc(C#N)cc2Cl)ncnc1OC1C[C@@H]2CC[C@@H](C1)N2S(=O)(=O)C1CC1 (some centres undefined) | 
15 | 73 | 7.01 | 79 | 9.37 | 0.145 | 0.081 | 17 (≈ 9.12 µg/mL) | COc1c(Nc2ccc(S(C)(=O)=O)cc2F)ncnc1OC1C[C@@H]2COC[C@@H](C1)N2C(=O)OC1(C)CC1 (some centres undefined) | 
16 | 81 | 8.59 | 44 | 7.68 |  |  |  | CC(C)COC(=O)N1[C@H]2CC[C@H]1CC(Oc1ncnc(Nc3ccc(C#N)cc3Cl)c1F)C2 (some centres undefined) | inactive
17 | 41 | 6.73 | 46 | 6.29 |  |  |  | CC1(COC(=O)N2CC3COCC(C2)C3Oc2ncnc(Nc3ccc(C#N)cc3Cl)c2F)COC1 (centres undefined) | 
18 | 89 | 8.22 | 90 | 7.37 |  |  |  | CCC1(OC(=O)N2CC3COCC(C2)C3Oc2ncnc(Nc3ccc(C#N)cc3F)c2F)CC1 (centres undefined) | 
